The record followed here is ChEMBL document CHEMBL4699493, “Development of Bis-cyclic Imidazolidine-4-one Derivatives as Potent Antibacterial Agents” (J Med Chem, 2020).

Values after ≈ are worked out from the molar mass of the structure shown. Active and inactive are the calls of the source. No cut-off for these calls is given here.

Data set [1] has as its system Cell membrane. Description: Induction of cell membrane disruption in Escherichia coli ATCC 25922 assessed as propidium iodide-positive cells at 2 times MIC after 2 hrs by fluorescence microscopic analysis. It is filed as subcellular. The method, boiled down:
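Bacteria from a 10^6 CFU/mL suspension diluted 100-fold and treated with compound at 2 × MIC for 2 h. Cells pelleted (4000g, 15 min, 4 °C), washed three times in PBS, and stained 15 min with PI (5 μg/mL) and DAPI (10 μg/mL). Imaged by oil-immersion fluorescence microscopy; untreated controls included. Three repeats in duplicate.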

A short description of data set [2]: Selectivity ratio of IC50 for cytotoxicity against human HeLa cells to MIC for methicillin-resistant Staphylococcus aureus. It is filed as toxicity, cell-based. The gist of the method: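 HeLa cells were seeded at 5×10^3/well and allowed to attach for 24 h (37 °C, 5% CO2). They were then exposed 24 h to a range of compound concentrations in growth medium. Viability was read by CCK-8 (1 h, absorbance 490 nm). Triplicate wells, three repeats. IC50 was divided by the MRSA MIC.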

Data set [3] has as its system Cell membrane. Description: Induction of cell membrane disruption in methicillin-resistant Staphylococcus aureus ATCC 33591 at 2 times MIC after 2 hrs by transmission electron microscopic analysis. It is filed as subcellular. The gist of the method:
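Bacteria at 10^6 CFU/mL were treated at 2× MIC for 2 h at 37 °C, pelleted, washed three times in PBS and resuspended in deionized water. Samples were dropped on grids, blotted, dried under vacuum at 50 °C for 30 s, then imaged by TEM. Untreated control.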

The subject of data set [4] is Cell membrane. Nature of the data set: Induction of inner membrane permeabilization in methicillin-resistant Staphylococcus aureus ATCC 33591 at 2 times MIC measured for 12 mins by propidium iodide staining based fluorescence microscopic analysis. It is filed as functional, subcellular. The method, boiled down: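 Mid-log cells were washed in 5 mM HEPES/5 mM glucose and set at 10^6 CFU/mL, then mixed with PI (10 μM stock). Baseline fluorescence (ex 535/em 617 nm) was read about 8 min at 2-min intervals. Compound was then added and reading continued for 12 min. Water-only negative control; three repeats.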

Data set [5] deals with Escherichia coli. Description: Antibacterial activity against Escherichia coli ATCC 25922. It is filed as functional. The method, boiled down: (§1)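 Broth microdilution in TSB. Stocks at 5 mg/mL in DMSO diluted with TSB to 100 μg/mL, then serially diluted; highest test concentration 25 μg/mL. Bacteria grown 16 h, subcultured 6 h to log phase, adjusted to 10^6 CFU/mL by OD600. MIC = lowest concentration giving complete growth inhibition. At least three repeats, each in duplicate.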

Data set [6] is described as follows: Selectivity ratio of HC50 for hemolytic activity against mouse RBC to MIC for methicillin-resistant Staphylococcus aureus. The data set is classed as toxicity. As to conditions: mouse red blood cells (erythrocytes). The method, boiled down: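 Mouse RBCs were washed three times in PBS and diluted in 20 volumes of PBS. They were mixed with compound 2-fold serially diluted from 1 mg/mL in PBS, incubated 1 h at 37 °C, then centrifuged; supernatant read at A540. % hemolysis was calculated against PBS (0%) and 2% Triton (100%). Done ≥3 times in duplicate. HC50 was divided by the MRSA MIC.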

Data set [7] deals with Cell membrane. Description: Induction of cell membrane disruption in Escherichia coli ATCC 25922 at 2 times MIC after 2 hrs by transmission electron microscopic analysis. It is filed as subcellular. The method, boiled down: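 Bacteria at 10^6 CFU/mL treated with compound at 2 × MIC for 2 h at 37 °C; untreated controls included. Cells pelleted, washed three times in PBS, resuspended in deionized water, dropped onto grids, blotted, vacuum-dried at 50 °C for 30 s, and imaged by TEM.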

In a further data set the test system is Staphylococcus aureus. Description: Antibacterial activity against methicillin-resistant Staphylococcus aureus ATCC 33591 measured for 13 passages. The data set is classed as functional, organism-based. The method, boiled down:
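Serial-passage resistance test. A first MIC was run by TSB broth microdilution. Bacteria from the well after the last clear well were resuspended to about 10^6 CFU/mL for the next MIC. This was repeated for 13 passages.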

Data set [8] deals with Staphylococcus epidermidis. Nature of the data set: Antibacterial activity against methicillin-resistant Staphylococcus epidermidis RP62A. The data set is classed as functional. The gist of the method: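 Broth microdilution in TSB. Strains were grown 16 h, subcultured 6 h to log phase, then diluted to 10^6 CFU/mL by OD600. Compound came from a 5 mg/mL DMSO stock diluted in TSB and serially diluted, top final concentration 25 μg/mL. MIC was the lowest concentration giving complete growth inhibition. Done ≥3 times in duplicate.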

Data set [9] concerns Escherichia coli. Nature of the data set: Antibacterial activity against Escherichia coli ATCC 25922 in presence of divalent Ca2+. The data set is classed as functional. The gist of the method: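 MIC by the standard TSB broth dilution method, in TSB made with DI water and supplemented with CaCl2 to 2 mM. Inoculum of log-phase bacteria at 10^6 CFU/mL. MIC = lowest concentration completely inhibiting growth.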

For data set [10], the system named is Staphylococcus epidermidis. Description: Antibacterial activity against methicillin-resistant Staphylococcus epidermidis RP62A in presence of monovalent Na+ and K+. It is filed as functional. The gist of the method:
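MIC set up as in the standard broth microdilution (log-phase inoculum at 10^6 CFU/mL, complete growth inhibition end point). The medium was TSB dissolved in 1× PBS (7.5 g per 250 mL) and autoclaved, supplying Na+ and K+.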

The subject of a further data set is Klebsiella pneumoniae. Nature of the data set: Antibacterial activity against Klebsiella pneumoniae ATCC 13383. The data set is classed as functional. The gist of the method: as §1
For data set [11], the system named is Staphylococcus epidermidis. Description: Antibacterial activity against methicillin-resistant Staphylococcus epidermidis RP62A in presence of divalent Ca2+. It is filed as functional. The method, boiled down:
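MIC set up as in the standard TSB broth microdilution (log-phase inoculum at 10^6 CFU/mL, complete growth inhibition end point). The medium was TSB prepared in DI water with CaCl2 added to 2 mM.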

The test system of data set [12] is Escherichia coli. Description: Bactericidal activity against Escherichia coli ATCC 25922 at 24 to 48 microg/ml measured after 30 mins by time kill assay. Conditions: dose microg/ml 24-48, time 30.0 min. The data set is classed as functional, organism-based. The method, boiled down:
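Mid-log bacteria at 10^6 CFU/mL incubated with compound (12, 24, 48 μg/mL) at 37 °C for 10, 30, 60, 120 min; untreated control. Mixtures diluted 10^4-fold, plated on TSB agar, incubated 20 h at 37 °C, colonies counted and plotted against time. Three repeats.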

The test system of data set [13] is Cell membrane. Description: Induction of cell membrane depolarization in Escherichia coli ATCC 25922 assessed as increase in fluorescence intensity measured after 30 mins by DiSC3 staining based fluorescence spectroscopic technique. The data set is classed as subcellular. The method, boiled down:
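Mid-log E. coli washed in 5 mM HEPES/5 mM glucose and resuspended in HEPES/glucose/100 mM KCl to OD600 about 0.05. DiSC3(5) added (8 μL of a 10 μM solution per 200 μL). Fluorescence (ex 622 nm, em 670 nm) read at room temperature for 30 min, then compound added at 0.5, 1, 2 and 4 × MIC and monitoring continued. Controls: untreated and 1% Triton X-100. Three repeats in duplicate.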

The next data set has as its system HeLa. Nature of the data set: Cytotoxicity against human HeLa cells after 24 hrs by MTT assay. The data set is classed as cell-based. The gist of the method:
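HeLa cells seeded at 5 × 10^3 cells/well, attached 24 h at 37 °C, 5% CO2, then exposed to a range of compound concentrations in growth medium for 24 h. Viability read with CCK-8 reagent, absorbance at 490 nm after 1 h. Triplicate wells, three repeats.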

As usually defined, the MIC is the least concentration at which growth counts as inhibited. As a reminder, the IC50 is the point on the concentration scale where inhibition reaches its midpoint. Higher therefore signals weaker potency in that assay. In the case of `CCCCCCCCCC(=O)N[C@@H](CCCCN)CN1CC(=O)N(c2ccc(N3CN(C[C@H](CCCCN)NC(=O)CCCCCCCCC)CC3=O)cc2)C1`, the outcome in the data set on Cell membrane [1], with Cell membrane [3], in the data set on Cell membrane [4], with Cell membrane [7], in the data set on Staphylococcus aureus and in the data set with Escherichia coli [12] was Active. For the same compound, the selectivity ratio in [2] was more than 38; in data set [6], more than 125. In addition, the MIC in the data set on Escherichia coli [5] came to 5 µg/mL (≈ 6.38 µM); in [8] it was 5 µg/mL (≈ 6.38 µM); with Escherichia coli [9], 7 µg/mL; in [10], 7 µg/mL; against Klebsiella pneumoniae, 5 µg/mL (≈ 6.38 µM); in data set [11], 2 µg/mL. In the data set on Cell membrane [13], the Activity entry was “Dose-dependent effect”. Half-maximal inhibition in the data set on HeLa (IC50) required 74.8 µg/mL (≈ 95.5 µM).
